Laboratory results: ChEMBL document CHEMBL3045003, “Divalent and oxabridged neonicotinoids constructed by dialdehydes and nitromethylene analogues of imidacloprid: design, synthesis, crystal structure, and insecticidal activities” (2010)

Columns and labels:
Assay type in all cases: functional
Aphis craccivora [1] = test: Insecticidal activity against apterous adult stage of Aphis craccivora (cowpea aphid) in horsebean leaves assessed as mortality at 500 mg/l at 25 +/-1 degC treated for 5 secs measured after 24 hr by leaf-dip method
How it was run: (§1)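 Leaf-dip assay: horsebean leaves carrying 40-60 apterous adults were dipped in diluted compound, excess liquid was blotted off with filter paper, and they were held at 25 ± 1 °C, 50% RH. Controls were water containing Triton X-100. Mortality was scored 24 h after treatment, with three repetitions per treatment. Data were adjusted and subjected to probit analysis.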

Aphis craccivora [2] = test: Insecticidal activity against apterous adult stage of Aphis craccivora (cowpea aphid) in horsebean leaves assessed as mortality at 25 +/-1 degC treated for 5 secs measured after 24 hr by leaf-dip method; how it was run: as §1
Mythimna separata [3] = test: Insecticidal activity against second instar larval stage of Mythimna separata (Oriental armyworm) in compound pretreated corn leaves assessed as mortality at 500 mg/l at 25 +/-1 degC after 48 hr
Mythimna separata [4] = test: Insecticidal activity against second instar larval stage of Mythimna separata (Oriental armyworm) in compound pretreated corn leaves assessed as mortality at 25 +/-1degC after 48 hr
Nilaparvata lugens [5] = test: Toxicity ratio of imidacloprid LC50 to compound LC50 for macropterous adult stage of imidaclopride-resistant Nilaparvata lugens (brown planthopper) after 48 hr by microtopical application technique
How it was run: (§2)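 Toxic ratio is imidacloprid's baseline-toxicity LC50 divided by the compound's LC50. LC50 values come from topical application of acetone solutions (0.08 μL droplet, prothorax notum, CO2 anesthesia) to unmated macropterous females aged 2-3 days, about 30 per concentration, three repeats. Insects were reared on seedlings at 25 ± 1 °C, and values were derived by probit analysis.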

Nilaparvata lugens [6] = test: Toxicity ratio of imidacloprid LC50 to compound LC50 for macropterous adult stage of imidaclopride-sensitive Nilaparvata lugens (brown planthopper) after 48 hr by microtopical application technique; how it was run: as §2
Nilaparvata lugens [7] = test: (§3) Insecticidal activity against macropterous adult stage of imidaclopride-resistant Nilaparvata lugens (brown planthopper) assessed as concentration required to induce mortality per pest at 25 +/-1 degC applied topically to the prothorax notum of insect prior to rearing on rice seedlings measured after 48 hr by microtopical application technique
How it was run: (§4)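 Microtopical application on unmated macropterous adult females aged 2-3 days. Compounds were serially diluted in acetone, and a 0.08 μL droplet was applied to the prothorax notum under CO2 anesthesia. About 30 insects were used per concentration, with three repeats; controls received acetone. Insects were then reared on soilless seedlings at 25 ± 1 °C, 16/8 h light/dark. LC50 (ng/pest) was obtained from probit regression lines.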

Nilaparvata lugens [8] = test: as §3, with “imidaclopride-sensitive” for “imidaclopride-resistant”; how it was run: as §4

SMILES: O=[N+]([O-])/C=C1/NCCN1Cc1ccc(Cl)nc1
- mortality at 500 µg/mL (Aphis craccivora [1]): 100%
- LC50 (Aphis craccivora [2]): 5.12 µM
- mortality at 500 µg/mL (Mythimna separata [3]): 100%
- LC50 (Mythimna separata [4]): 70.9 µM

SMILES: O=[N+]([O-])C1=C2N(Cc3ccccc3)CCN2[C@@H]2CC[C@H]1O2
- mortality at 500 µg/mL (Aphis craccivora [1]): 13.6%
- mortality at 500 µg/mL (Mythimna separata [3]): 0%

SMILES: O=[N+]([O-])C1=C2N(Cc3ccc(Cl)cc3)CCN2[C@@H]2CC[C@H]1O2
- mortality at 500 µg/mL (Aphis craccivora [1]): 95.7%
- mortality at 500 µg/mL (Mythimna separata [3]): 0%

SMILES: O=[N+]([O-])/C(=C1/NCCN1Cc1ccc(Cl)nc1)C(O)/C=C(\C1=NCCN1Cc1ccc(Cl)nc1)[N+](=O)[O-] (configuration not stated)
- mortality at 500 µg/mL (Aphis craccivora [1]): 78.1%
- mortality at 500 µg/mL (Mythimna separata [3]): 100%
- LC50 (Mythimna separata [4]): 195 µM

SMILES: COC(/C=C(\C1=NCCN1Cc1ccc(Cl)nc1)[N+](=O)[O-])/C(=C1\NCCN1Cc1ccc(Cl)nc1)[N+](=O)[O-] (configuration not stated)
- mortality at 500 µg/mL (Aphis craccivora [1]): 97.7%
- mortality at 500 µg/mL (Mythimna separata [3]): 100%

SMILES: O=[N+]([O-])/C(=C/C/C=C(\C1=NCCN1Cc1ccc(Cl)nc1)[N+](=O)[O-])C1=NCCN1Cc1ccc(Cl)nc1
- mortality at 500 µg/mL (Aphis craccivora [1]): 100%
- LC50 (Aphis craccivora [2]): 9.51 µM
- mortality at 500 µg/mL (Mythimna separata [3]): 100%
- LC50 (Mythimna separata [4]): 28 µM

SMILES: O=[N+]([O-])C1=C2N(Cc3ccc(Cl)nc3)CCN2[C@@H]2CC[C@H]1O2
- RatioLC50 (Nilaparvata lugens [5]): 40.4
- RatioLC50 (Nilaparvata lugens [6]): 1.77
- LC50 (Nilaparvata lugens [7]): 0.4925 ng
- LC50 (Nilaparvata lugens [8]): 0.0742 ng
- mortality at 500 µg/mL (Aphis craccivora [1]): 100%
- LC50 (Aphis craccivora [2]): 4.71 µM
- mortality at 500 µg/mL (Mythimna separata [3]): 100%
- LC50 (Mythimna separata [4]): 38.7 µM

SMILES: O=[N+]([O-])C1=C2N(Cc3cnc(Cl)s3)CCN2[C@@H]2CC[C@H]1O2
- mortality at 500 µg/mL (Aphis craccivora [1]): 100%
- LC50 (Aphis craccivora [2]): 8.83 µM
- mortality at 500 µg/mL (Mythimna separata [3]): 100%
- LC50 (Mythimna separata [4]): 49.6 µM

SMILES: O=[N+]([O-])/N=C1\NCCN1Cc1ccc(Cl)nc1 [IMIDACLOPRID]
- RatioLC50 (Nilaparvata lugens [5]): 1
- RatioLC50 (Nilaparvata lugens [6]): 1
- LC50 (Nilaparvata lugens [7]): 22.1614 ng
- LC50 (Nilaparvata lugens [8]): 0.1316 ng
- mortality at 500 µg/mL (Aphis craccivora [1]): 100%
- LC50 (Aphis craccivora [2]): 35 µM
- mortality at 500 µg/mL (Mythimna separata [3]): 100%
- LC50 (Mythimna separata [4]): 125 µM
